For series [1], the system named is MGC-803. Briefly: Induction of ROS generation in human MGC-803 cells at 1 uM incubated for 24 hrs by DCFH-DA staining based flow cytometry analysis (reference value: 2.2%). It is filed as functional. Background: A flow cytometer gives signals particle by particle.
In another series the target is Cullin-4A (Homo sapiens) (UniProt Q13619). Briefly: Inhibition of cullin4A neddylation in human KYSE-70 cells at 0.3 to 10 uM incubated for 24 hrs by Western blot analysis. It is filed as cell-based. The note with it: KYSE-70 cell line, dose 0.3-10 µM. The procedure, abridged:
(§1)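 Cells in 6-well plates were exposed to compound for 24 h. MGC-803 were grown in DMEM and KYSE70 in RPMI 1640, both with 10% FBS at 37 °C and 5% CO2. Lysates were made in RIPA with protease inhibitors and quantified by BCA. 30 μg protein was run on 8% SDS-PAGE and blotted to nitrocellulose. Primary antibodies were applied overnight at 4 °C, then HRP secondaries, with ECL and film detection. GAPDH was the loading control. Run three times.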

Series [2] concerns the target Tyrosine-protein kinase BTK (Homo sapiens) (UniProt Q06187). Briefly: Inhibition of N-terminal GST-tagged full length human BTK (2 to 659 residues) expressed in Sf21 insect cells using 5-FAM-EAIYAAPFAKKK as substrate at 10 uM incubated for 60 mins relative to control. An outline of the steps: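 Mobility-shift kinase assay with BTK at 5 nM, 3 μM 5-FAM peptide and 90 μM ATP. Buffer was 50 mM HEPES pH 7.5, 0.0015% Brij-35, 10 mM MgCl2 and 2 mM DTT. Reactions ran 60 min at 28 °C and were stopped with EDTA. Substrate conversion was read on Caliper and converted to % inhibition.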

The next series has as its target Cullin-4B (Homo sapiens) (UniProt Q13620). Nature of the series: Inhibition of cullin4B neddylation in human KYSE-70 cells at 0.3 to 10 uM incubated for 24 hrs by Western blot analysis. Format: cell-based. The note with it: KYSE-70 cell line, dose 0.3-10 µM. An outline of the steps: as §1
(In general: Immunoblotting shows a protein as a band on a membrane.)

In series [3] the test system is KYSE-70 cell line. Nature of the series: Inhibition of cullin2 neddylation in human KYSE-70 cells at 0.3 to 10 uM incubated for 24 hrs by Western blot analysis. It is filed as cell-based. The note with it: dose 0.3-10 µM. The procedure, abridged:
as §1

Another series concerns the target Cullin-1 (Homo sapiens) (UniProt Q13616). Nature of the series: Inhibition of cullin1 neddylation in UBC/DCN1 overactivated human MGC-803 cells at 10 uM incubated for 24 hrs by Western blot analysis. It is filed as cell-based. An outline of the steps: as §1
Series [4] can be described thus: Metabolic stability in dog liver microsomes assessed as intrinsic clearance. It is filed as ADME, Canis lupus familiaris, Microsome. The note with it: read-out: CLH. (Liver microsomes are vesicles of endoplasmic reticulum, rich in cytochrome P450 enzymes.)
The target in series [5] is CDK2/Cyclin A2 (Homo sapiens) (UniProt P24941+P20248). Nature of the series: Inhibition of GST-tagged human CDK2/Cyclin A2 expressed in baculovirus infected Sf9 cells using 5-FAM-QSPKKG-CONH2 as substrate at 10 uM incubated for 60 mins in presence of ATP relative to control. An outline of the steps: (§2)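 CDK/cyclin complexes were assayed with 3 μM 5-FAM peptide substrate. ATP was 20 μM for CDK1, 30 μM for CDK2, 280 μM for CDK4, 800 μM for CDK6 and 10 μM for CDK9. Buffer was 50 mM HEPES pH 7.5, 0.0015% Brij-35, 10 mM MgCl2 and 2 mM DTT. Reactions ran 60 min at 28 °C and were stopped with EDTA. Caliper conversion values were converted to % inhibition.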

The target in series [6] is CDK6/cyclin D3 (Homo sapiens) (UniProt P30281+Q00534). Nature of the series: Inhibition of full length human CDK6/N-terminal GST fused human cyclinD3 expressed in baculovirus expression system using 5-FAMIPTSPITTTYFFFKKK-COOH as substrate at 10 uM incubated for 60 mins in presence of ATP relative to control. The procedure, abridged:
as §2

Another series has as its target T1, Cullin-5 (Homo sapiens) (UniProt Q93034).
T1 sequence (whole entry): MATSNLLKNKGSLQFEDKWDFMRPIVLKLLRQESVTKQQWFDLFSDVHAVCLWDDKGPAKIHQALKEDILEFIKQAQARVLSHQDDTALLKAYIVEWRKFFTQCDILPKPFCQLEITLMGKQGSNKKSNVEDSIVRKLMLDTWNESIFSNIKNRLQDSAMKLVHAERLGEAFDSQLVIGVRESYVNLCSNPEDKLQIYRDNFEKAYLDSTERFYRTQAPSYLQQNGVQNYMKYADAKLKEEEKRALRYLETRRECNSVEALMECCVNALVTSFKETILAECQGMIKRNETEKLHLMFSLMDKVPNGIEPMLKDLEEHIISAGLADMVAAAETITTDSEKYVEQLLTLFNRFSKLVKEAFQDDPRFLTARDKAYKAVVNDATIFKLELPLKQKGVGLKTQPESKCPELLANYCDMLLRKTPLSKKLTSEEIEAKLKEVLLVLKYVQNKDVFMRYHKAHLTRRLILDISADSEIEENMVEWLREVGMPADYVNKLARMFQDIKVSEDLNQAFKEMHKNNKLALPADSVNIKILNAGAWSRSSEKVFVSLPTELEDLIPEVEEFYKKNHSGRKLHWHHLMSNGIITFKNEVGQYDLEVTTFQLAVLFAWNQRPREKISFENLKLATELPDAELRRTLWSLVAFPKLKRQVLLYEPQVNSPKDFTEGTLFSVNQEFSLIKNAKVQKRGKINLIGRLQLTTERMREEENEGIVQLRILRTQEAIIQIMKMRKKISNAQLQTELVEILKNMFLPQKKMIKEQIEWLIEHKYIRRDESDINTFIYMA
Briefly: Inhibition of cullin5 neddylation in human KYSE-70 cells at 0.3 to 10 uM incubated for 24 hrs by Western blot analysis. The note with it: KYSE-70 cell line, dose 0.3-10 µM. Format: cell-based. An outline of the steps: as §1

A further series concerns KYSE-70. Briefly: Upregulation of NRF2 protein expression in human KYSE-70 cells incubated for 24 hrs by Western blot analysis. It is filed as functional, cell-based. The note with it: dose 0.3-10 µM. An outline of the steps: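 Cells were grown at 37 °C in 5% CO2 with 10% FBS, MGC-803 in DMEM and KYSE70 in RPMI 1640. They were exposed to the indicated compound concentrations for 24 h, then lysed in RIPA with protease inhibitors and quantified by BCA. 30 μg of protein was run on 8% SDS-PAGE and blotted to nitrocellulose. Primary antibody was applied overnight at 4 °C, with HRP secondary and ECL film detection. GAPDH served as the loading control; the experiment was done three times.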

Series [7] relates to KYSE-70 cell line. Nature of the series: Inhibition of cullin3 neddylation in human KYSE-70 cells incubated for 24 hrs by Western blot analysis. Format: cell-based. The note with it: dose 0.3-10 µM. An outline of the steps: as §1
Series [8] can be described thus: Metabolic stability in rat liver microsomes assessed as half life. Format: ADME, Microsome.
The test system of series [9] is Epidermal growth factor receptor (Homo sapiens), P00533 [L858R]. Nature of the series: Inhibition of human EGFR L858R mutant (669 to 1210 residues) expressed in Sf21 insect cells using 5-FAM-EEPLYWSFPAKKK-CONH2 as substrate at 10 uM incubated for 30 mins relative to control.
Sequence of Epidermal growth factor receptor (Homo sapiens), P00533 [L858R] (P00533 whole entry L858R, the tested form may be a part): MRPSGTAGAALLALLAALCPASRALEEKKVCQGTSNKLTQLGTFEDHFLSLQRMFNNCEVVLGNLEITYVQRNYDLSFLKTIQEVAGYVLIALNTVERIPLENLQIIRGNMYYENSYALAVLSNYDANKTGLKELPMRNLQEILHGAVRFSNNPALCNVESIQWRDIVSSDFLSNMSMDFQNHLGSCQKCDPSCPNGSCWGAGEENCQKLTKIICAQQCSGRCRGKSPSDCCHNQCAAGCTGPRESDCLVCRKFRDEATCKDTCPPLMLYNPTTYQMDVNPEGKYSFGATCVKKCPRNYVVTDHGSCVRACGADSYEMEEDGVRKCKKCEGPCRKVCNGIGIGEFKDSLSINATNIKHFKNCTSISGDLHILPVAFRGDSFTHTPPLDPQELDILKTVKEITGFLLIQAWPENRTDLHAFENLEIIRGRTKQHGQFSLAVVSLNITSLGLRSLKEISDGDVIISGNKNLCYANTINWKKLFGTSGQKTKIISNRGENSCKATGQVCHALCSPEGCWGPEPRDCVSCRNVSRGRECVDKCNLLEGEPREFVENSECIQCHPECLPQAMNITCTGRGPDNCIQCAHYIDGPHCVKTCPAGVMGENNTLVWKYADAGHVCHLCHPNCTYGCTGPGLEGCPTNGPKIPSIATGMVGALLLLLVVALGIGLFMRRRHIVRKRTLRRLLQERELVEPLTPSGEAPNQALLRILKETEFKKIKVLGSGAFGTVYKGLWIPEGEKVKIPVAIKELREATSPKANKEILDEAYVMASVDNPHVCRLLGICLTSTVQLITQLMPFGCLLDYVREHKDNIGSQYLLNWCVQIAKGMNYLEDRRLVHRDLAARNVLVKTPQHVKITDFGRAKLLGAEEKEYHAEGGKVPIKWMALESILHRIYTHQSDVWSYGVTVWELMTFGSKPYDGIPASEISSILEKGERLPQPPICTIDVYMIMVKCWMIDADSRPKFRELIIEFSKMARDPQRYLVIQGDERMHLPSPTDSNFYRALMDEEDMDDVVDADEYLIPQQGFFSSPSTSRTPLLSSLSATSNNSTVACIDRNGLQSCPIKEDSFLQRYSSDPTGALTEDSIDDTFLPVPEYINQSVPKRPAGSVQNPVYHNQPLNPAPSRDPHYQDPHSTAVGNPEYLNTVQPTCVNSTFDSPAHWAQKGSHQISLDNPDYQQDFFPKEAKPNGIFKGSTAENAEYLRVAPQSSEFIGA
Series [10] has as its target Cyclin-dependent kinase 1/cyclin B (Homo sapiens) (UniProt P06493+P14635+Q8WWL7+O95067). Briefly: Inhibition of C-terminal His6 tagged human full length CDK1/N-terminal GST-tagged human full length Cyclin B expressed in baculovirus infected Sf21 cells using 5-FAM-QSPKKG-CONH2 as substrate at 10 uM incubated for 60 mins in presence of ATP relative to control. The procedure, abridged: as §2

The subject of series [11] is MGC-803. Nature of the series: Induction of p21 accumulation in human MGC-803 cells incubated for 24 hrs by Western blot analysis. It is filed as functional, cell-based. The note with it: dose 1-10 µM. The procedure, abridged:
as §1

For orientation: inhibition means the drop in the measured response relative to a control, in per cent. The term half-life denotes the time in which the quantity being followed falls by half.

Active and inactive are the calls of the source. The calls are words filed in the database; no cut-off is given here. Bounds are passed on as bounds.

Sequence of Cullin-4B (Homo sapiens) (Q13620 whole entry): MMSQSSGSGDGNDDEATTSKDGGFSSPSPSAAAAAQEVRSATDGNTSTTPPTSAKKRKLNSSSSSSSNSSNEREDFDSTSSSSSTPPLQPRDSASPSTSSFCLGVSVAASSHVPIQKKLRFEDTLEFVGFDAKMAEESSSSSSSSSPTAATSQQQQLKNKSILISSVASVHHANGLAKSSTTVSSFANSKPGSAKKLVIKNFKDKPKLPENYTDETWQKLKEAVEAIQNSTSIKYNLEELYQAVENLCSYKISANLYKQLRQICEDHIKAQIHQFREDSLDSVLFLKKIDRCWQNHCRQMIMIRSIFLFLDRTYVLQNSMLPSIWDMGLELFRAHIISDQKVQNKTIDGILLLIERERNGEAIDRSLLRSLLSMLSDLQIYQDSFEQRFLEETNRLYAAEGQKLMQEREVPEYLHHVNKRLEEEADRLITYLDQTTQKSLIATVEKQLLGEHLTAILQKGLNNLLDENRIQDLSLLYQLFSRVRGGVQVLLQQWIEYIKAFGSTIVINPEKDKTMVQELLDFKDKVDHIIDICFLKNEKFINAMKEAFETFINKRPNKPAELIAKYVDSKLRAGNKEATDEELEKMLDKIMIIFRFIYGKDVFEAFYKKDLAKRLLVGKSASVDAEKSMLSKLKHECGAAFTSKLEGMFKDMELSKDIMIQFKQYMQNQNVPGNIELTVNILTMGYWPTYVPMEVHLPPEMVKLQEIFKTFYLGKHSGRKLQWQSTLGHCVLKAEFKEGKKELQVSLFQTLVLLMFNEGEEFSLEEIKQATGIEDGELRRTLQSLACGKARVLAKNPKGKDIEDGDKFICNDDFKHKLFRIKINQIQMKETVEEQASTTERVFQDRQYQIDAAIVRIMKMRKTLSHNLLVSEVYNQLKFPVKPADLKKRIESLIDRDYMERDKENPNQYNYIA
Sequence of Cullin-4A (Homo sapiens) (Q13619 whole entry): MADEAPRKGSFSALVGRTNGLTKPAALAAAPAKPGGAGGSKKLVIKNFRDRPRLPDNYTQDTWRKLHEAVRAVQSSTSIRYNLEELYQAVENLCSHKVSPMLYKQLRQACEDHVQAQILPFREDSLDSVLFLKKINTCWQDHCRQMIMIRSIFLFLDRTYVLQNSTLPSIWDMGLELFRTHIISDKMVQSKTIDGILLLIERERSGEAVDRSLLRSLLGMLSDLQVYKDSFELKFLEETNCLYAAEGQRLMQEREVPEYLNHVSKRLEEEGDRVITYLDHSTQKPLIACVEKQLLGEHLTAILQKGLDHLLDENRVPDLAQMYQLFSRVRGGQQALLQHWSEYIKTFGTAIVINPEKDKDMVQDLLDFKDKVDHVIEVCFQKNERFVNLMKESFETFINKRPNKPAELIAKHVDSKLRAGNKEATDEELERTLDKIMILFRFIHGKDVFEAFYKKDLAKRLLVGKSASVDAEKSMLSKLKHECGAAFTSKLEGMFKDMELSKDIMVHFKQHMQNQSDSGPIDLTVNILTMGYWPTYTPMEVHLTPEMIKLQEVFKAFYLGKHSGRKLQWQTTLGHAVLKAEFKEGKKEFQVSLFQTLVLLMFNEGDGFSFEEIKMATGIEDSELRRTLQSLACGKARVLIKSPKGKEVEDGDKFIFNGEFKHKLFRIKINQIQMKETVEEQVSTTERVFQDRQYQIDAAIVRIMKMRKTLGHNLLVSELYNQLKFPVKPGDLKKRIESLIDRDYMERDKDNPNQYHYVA
Sequence of Cullin-1 (Homo sapiens) (Q13616 whole entry): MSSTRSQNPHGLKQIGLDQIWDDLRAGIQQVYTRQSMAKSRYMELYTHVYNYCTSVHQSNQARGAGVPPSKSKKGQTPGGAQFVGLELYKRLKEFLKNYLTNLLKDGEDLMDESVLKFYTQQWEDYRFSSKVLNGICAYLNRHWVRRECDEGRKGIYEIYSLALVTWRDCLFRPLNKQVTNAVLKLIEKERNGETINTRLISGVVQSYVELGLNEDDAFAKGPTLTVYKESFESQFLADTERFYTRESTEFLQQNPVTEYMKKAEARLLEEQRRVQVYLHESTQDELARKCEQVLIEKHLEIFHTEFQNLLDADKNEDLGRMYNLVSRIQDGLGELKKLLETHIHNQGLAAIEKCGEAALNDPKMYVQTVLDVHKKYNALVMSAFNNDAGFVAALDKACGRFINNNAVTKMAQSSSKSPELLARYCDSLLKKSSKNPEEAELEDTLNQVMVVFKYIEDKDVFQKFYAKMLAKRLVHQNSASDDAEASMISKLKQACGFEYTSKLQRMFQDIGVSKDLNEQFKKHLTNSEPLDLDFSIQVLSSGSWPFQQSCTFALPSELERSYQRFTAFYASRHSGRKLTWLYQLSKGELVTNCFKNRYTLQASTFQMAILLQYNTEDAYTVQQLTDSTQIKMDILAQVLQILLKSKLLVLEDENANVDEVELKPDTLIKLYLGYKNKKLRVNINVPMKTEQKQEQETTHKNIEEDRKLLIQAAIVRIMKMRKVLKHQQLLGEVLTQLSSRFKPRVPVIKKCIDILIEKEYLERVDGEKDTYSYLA
Sequence of Tyrosine-protein kinase BTK (Homo sapiens) (Q06187 whole entry, the tested form may be a part): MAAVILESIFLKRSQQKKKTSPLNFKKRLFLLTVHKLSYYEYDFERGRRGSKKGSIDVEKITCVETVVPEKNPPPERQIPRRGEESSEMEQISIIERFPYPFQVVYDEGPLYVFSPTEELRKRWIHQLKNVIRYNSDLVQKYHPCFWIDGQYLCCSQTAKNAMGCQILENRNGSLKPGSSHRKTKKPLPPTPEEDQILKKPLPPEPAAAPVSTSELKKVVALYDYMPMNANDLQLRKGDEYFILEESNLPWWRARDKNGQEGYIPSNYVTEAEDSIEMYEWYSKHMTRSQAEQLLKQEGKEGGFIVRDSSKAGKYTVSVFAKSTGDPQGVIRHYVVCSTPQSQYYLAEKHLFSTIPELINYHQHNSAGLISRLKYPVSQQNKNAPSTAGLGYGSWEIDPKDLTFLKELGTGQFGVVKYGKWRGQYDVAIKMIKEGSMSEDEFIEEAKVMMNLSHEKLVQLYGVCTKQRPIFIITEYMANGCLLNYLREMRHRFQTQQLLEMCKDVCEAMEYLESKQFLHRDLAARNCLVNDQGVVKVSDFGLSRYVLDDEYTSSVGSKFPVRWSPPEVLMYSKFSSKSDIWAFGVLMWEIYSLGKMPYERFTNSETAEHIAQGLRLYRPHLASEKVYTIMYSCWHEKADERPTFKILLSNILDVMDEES

As to `Cc1cc(Sc2nnnn2CCN(C)C)n2nc(SCc3ccc(Cl)cc3)nc2n1.Cl`, the Activity in the series on MGC-803 [1] was 3.8%; in the series on KYSE-70, “Dose-Dependent Effect”; in the series on MGC-803 [11], “Dose-Dependent Effect”. The inhibition entry at Cullin-4A (Homo sapiens), at Cullin-4B (Homo sapiens), with KYSE-70 cell line [3] and on Cullin-5 (Homo sapiens) was “inactive” each time. The inhibition in [2] was 13.6%; in [5], 20.5%; in series [6] it was 21.8%; with KYSE-70 cell line [7], “Dose-Dependent Effect”; in series [9] it was -0.6%; in [10], 9.6%. Besides, the inhibition entry at Cullin-1 (Homo sapiens) is “Active”. For the same compound, the CLint scaled in [4] came to 691 mL/min/kg. The half-life in [8] was less than 5 min.

Values taken from ChEMBL document CHEMBL5260843 (J Med Chem, 2019).
